Values after ≈ are worked out from the molar mass of the structure shown. Active and inactive are the calls of the source. No cut-off for these calls is given here.

A short description of data set [1]: Volume of distribution at steady state in Sprague-Dawley rat at 4 mg/kg administered as single IV bolus dose. The class given is ADME, organism-based. The following applies: in vivo, read-out: Vdss. An outline of the steps: (§1)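 Single IV bolus of 4.0 mg/kg in male Sprague–Dawley rats; dosing solution 1.1 mg/mL in saline-based vehicle with 0.1 M hydroxypropyl-β-cyclodextrin and 10% (v/v) DMSO; plasma pharmacokinetic parameters derived.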

Data set [2] is described as follows: Solubility of the compound at pH 6.5. It counts as physicochemical. As to conditions: buffer.
Data set [3] has as its system Mus musculus. The data set can be described thus: Reversal of scopolamine-induced memory impairment in mouse assessed as increase in spontaneous alteration at 0.3 mg/kg, po administered with compond and scopolamine at 60 mins and 30 mins respectively prior to test by T-maze test. It counts as functional. An outline of the steps:
(§2)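 Mouse T-maze continuous alternation task with scopolamine-induced impairment of spontaneous alternation; compound given orally in saline-based vehicle with 25% Cremophor ELP over 0.003–10.0 mg/kg; group means compared by one-way ANOVA then Fisher's PLSD, p < 0.05 significant.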

The nature of data set [4]: Stability in human liver microsomes assessed as hepatic extraction ratio at 1 uM measured for 45 mins by LC-MS/MS analysis. The class given is ADME, Microsome. As to conditions: read-out: ERH.
In data set [5] the test system is Mus musculus. The data set can be described thus: Reversal of scopolamine-induced memory impairment in mouse assessed as increase in spontaneous alteration at 1 mg/kg, po administered with compond and scopolamine at 60 mins and 30 mins respectively prior to test by T-maze test. As to conditions: read-out: INH. It counts as functional. An outline of the steps: as §2

Data set [6] in a line: Plasma clearance in Sprague-Dawley rat at 4 mg/kg administered as single IV bolus dose. The class given is ADME, organism-based. Put shortly: as §1
Data set [7] is described as follows: Half life in Sprague-Dawley rat plasma at 4 mg/kg administered as single IV bolus dose. The class given is ADME, organism-based. Put shortly:
as §1

Data set [8] can be described thus: Dose normalized AUC (0 to infinity) in Sprague-Dawley rat at 4 mg/kg administered as single IV bolus dose. As to conditions: in vivo. The class given is ADME, organism-based. An outline of the steps:
as §1

Data set [9] deals with Mus musculus. The experiment in a line: Reversal of scopolamine-induced memory impairment in mouse assessed as increase in spontaneous alteration at 0.003 mg/kg, po administered with compond and scopolamine at 60 mins and 30 mins respectively prior to test by T-maze test. It counts as functional. Put shortly:
as §2

The target of data set [10] is Neuronal acetylcholine receptor subunit alpha-7 (Rattus norvegicus) (UniProt Q05941). The experiment in a line: Positive allosteric modulatory activity at rat alpha7 nAChR expressed in GH4C1 cells assessed as AUC of potentiation of peak current at -70 mV holding potential preincubated for 30 secs followed by co-application with acetylcholine by manual patch clamp assay relative to peak current potentiation. The class given is cell-based. Put shortly:
(§3)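 Conventional manual patch-clamp with a fast-application system on stable GH4C1 cells expressing rat α7 nAChR; currents evoked by acetylcholine with and without test compound; peak-current change relative to acetylcholine alone gives potentiation (P₃ at 3 μM; concentration–response for EC₅₀ and Pmax).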

For data set [11] the target is unchanged. The experiment in a line: Positive allosteric modulatory activity at rat alpha7 nAChR expressed in GH4C1 cells assessed as AUC of potentiation of acetylcholine response at 3 uM at -70 mV holding potential preincubated for 30 secs followed by co-application with acetylcholine by automated patch clamp assay relative to potentiation of current response. It counts as cell-based.

Data set [12] shares this target. The data set can be described thus: Positive allosteric modulatory activity at rat alpha7 nAChR expressed in GH4C1 cells assessed as potentiation of peak current at -70 mV holding potential preincubated for 30 secs followed by co-application with acetylcholine by manual patch clamp assay relative to acetylcholine-induced peak current. It counts as cell-based. Put shortly:
as §3

Data set [13] has as its system Mus musculus. The data set can be described thus: Reversal of scopolamine-induced memory impairment in mouse assessed as increase in spontaneous alteration at 3 mg/kg, po administered with compond and scopolamine at 60 mins and 30 mins respectively prior to test by T-maze test. As to conditions: read-out: INH. It counts as functional. An outline of the steps: as §2

In data set [14] the target is Neuronal acetylcholine receptor subunit alpha-7 (Rattus norvegicus) (UniProt Q05941). The experiment in a line: Positive allosteric modulator activity at rat alpha7 nAChR expressed in GH4C1 cells assessed as potentiation of acetylcholine response at 3 uM at -70 mV holding potential preincubated for 30 secs followed by co-application with acetylcholine by automated patch clamp assay. It counts as cell-based. An outline of the steps: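 Automated planar patch clamp on stable GH4C1 (rat) cell lines expressing rat α7 nAChR; test compound at 3 μM with an EC₂₀ acetylcholine challenge; percent change in peak current versus acetylcholine alone taken as P₃.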
Chain of Neuronal acetylcholine receptor subunit alpha-7 (Rattus norvegicus) (Q05941 whole entry): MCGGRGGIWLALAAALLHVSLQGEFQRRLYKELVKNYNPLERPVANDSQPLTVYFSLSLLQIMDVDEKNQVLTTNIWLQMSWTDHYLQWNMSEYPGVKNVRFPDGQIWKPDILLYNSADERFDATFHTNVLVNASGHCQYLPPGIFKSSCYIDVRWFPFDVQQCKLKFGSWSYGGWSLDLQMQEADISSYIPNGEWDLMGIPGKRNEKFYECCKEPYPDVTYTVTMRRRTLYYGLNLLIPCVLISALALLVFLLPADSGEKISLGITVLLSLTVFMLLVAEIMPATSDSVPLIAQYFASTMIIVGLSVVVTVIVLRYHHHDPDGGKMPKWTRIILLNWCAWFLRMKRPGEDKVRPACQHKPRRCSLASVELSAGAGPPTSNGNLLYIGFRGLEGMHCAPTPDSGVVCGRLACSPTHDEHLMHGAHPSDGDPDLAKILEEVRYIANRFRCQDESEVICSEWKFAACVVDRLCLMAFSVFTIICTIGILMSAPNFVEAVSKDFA

The nature of data set [15]: Stability in mouse liver microsomes assessed as hepatic extraction ratio at 1 uM measured for 45 mins by LC-MS/MS analysis. The class given is ADME, Microsome. As to conditions: read-out: ERH.
Data set [16] is described as follows: Oral bioavailability in Sprague-Dawley rat. As to conditions: in vivo. The class given is ADME, organism-based.
The nature of data set [17]: Lipophilicity, log D of the compound at pH 7.4. The class given is physicochemical. The following applies: buffer.
The nature of data set [18]: Solubility of the compound at pH 2. The class given is physicochemical. The following applies: buffer.
Data set [19] relates to Mus musculus. The data set can be described thus: Reversal of scopolamine-induced memory impairment in mouse assessed as increase in spontaneous alteration at 0.03 mg/kg, po administered with compond and scopolamine at 60 mins and 30 mins respectively prior to test by T-maze test. It counts as functional. An outline of the steps:
as §2

Data set [20] concerns the target Neuronal acetylcholine receptor subunit alpha-7 (Rattus norvegicus, UniProt Q05941). The experiment in a line: (§4) Positive allosteric modulatory activity at rat alpha7 nAChR expressed in GH4C1 cells assessed as potentiation of acetylcholine response at -70 mV holding potential preincubated for 30 secs followed by co-application with acetylcholine by manual patch clamp assay. The class given is cell-based. Put shortly:
as §3

Data set [21] is described as follows: Apparent permeability in human Caco2 cells. As to conditions: Caco-2. It counts as ADME, cell-based.
Data set [22] concerns Mus musculus. The data set can be described thus: Reversal of scopolamine-induced memory impairment in mouse assessed as spontaneous alteration at 3 to 30 mg/kg, po administered with compond and scopolamine at 60 mins and 30 mins respectively prior to test by T-maze test. It counts as functional, organism-based. An outline of the steps:
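Mouse T-maze continuous alternation task; reversal of scopolamine-induced loss of spontaneous alternation after ip or oral doses of 3 and 30 mg/kg; significant doses reported.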

The target in data set [23] is Neuronal acetylcholine receptor subunit alpha-7 (Rattus norvegicus) (UniProt Q05941). The data set can be described thus: Agonist activity at rat alpha7 nAChR expressed in GH4C1 cells assessed as current response at 3 uM at -70 mV holding potential by manual patch clamp assay. It counts as cell-based. An outline of the steps: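 Manual patch clamp with fast application on stable GH4C1 cells expressing α7 nAChR; test compound applied without acetylcholine to look for evoked currents.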

Another data set concerns the target Cytochrome P450 2C19 (Homo sapiens, UniProt P33261). The experiment in a line: Inhibition of CYP2C19 (unknown origin). It counts as ADME.
The target of another data set is Cytochrome P450 2C9 (Homo sapiens, UniProt P11712). The data set can be described thus: Inhibition of CYP2C9 (unknown origin). It counts as ADME.
Chain of Cytochrome P450 2C9 (P11712 whole entry): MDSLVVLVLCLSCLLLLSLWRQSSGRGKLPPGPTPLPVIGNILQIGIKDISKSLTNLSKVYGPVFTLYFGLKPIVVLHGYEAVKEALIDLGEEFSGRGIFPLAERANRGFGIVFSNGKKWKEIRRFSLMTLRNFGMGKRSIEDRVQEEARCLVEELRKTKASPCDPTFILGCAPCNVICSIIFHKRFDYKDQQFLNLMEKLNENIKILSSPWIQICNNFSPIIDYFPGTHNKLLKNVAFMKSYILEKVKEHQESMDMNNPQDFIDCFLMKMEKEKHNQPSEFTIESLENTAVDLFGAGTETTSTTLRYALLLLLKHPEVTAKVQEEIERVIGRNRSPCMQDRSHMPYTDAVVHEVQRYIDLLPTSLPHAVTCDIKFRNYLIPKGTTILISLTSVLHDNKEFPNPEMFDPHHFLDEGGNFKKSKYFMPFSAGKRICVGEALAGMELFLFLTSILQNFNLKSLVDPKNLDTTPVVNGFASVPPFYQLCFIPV
Data set [24] concerns the target Neuronal acetylcholine receptor subunit alpha-7 (Rattus norvegicus) (UniProt Q05941). The data set is described as §4. It counts as cell-based. Put shortly:
as §3

Chain of Neuronal acetylcholine receptor subunit alpha-7 (Q05941 whole entry): as the sequence (Q05941 whole entry) above
Chain of Cytochrome P450 2C19 (P33261 whole entry): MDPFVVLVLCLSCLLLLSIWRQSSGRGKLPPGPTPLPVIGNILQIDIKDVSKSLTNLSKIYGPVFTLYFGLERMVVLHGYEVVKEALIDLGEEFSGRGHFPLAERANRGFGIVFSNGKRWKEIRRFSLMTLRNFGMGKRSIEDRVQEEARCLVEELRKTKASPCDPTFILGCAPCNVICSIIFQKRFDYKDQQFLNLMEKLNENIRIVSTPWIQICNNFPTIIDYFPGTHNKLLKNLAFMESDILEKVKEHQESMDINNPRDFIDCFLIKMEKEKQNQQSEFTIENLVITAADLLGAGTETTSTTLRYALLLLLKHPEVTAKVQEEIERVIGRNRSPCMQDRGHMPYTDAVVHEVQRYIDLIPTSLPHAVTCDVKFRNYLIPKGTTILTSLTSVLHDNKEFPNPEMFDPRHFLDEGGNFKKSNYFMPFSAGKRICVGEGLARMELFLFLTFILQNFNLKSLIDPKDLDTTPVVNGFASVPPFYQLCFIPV

Take `COc1ccc(Cl)cc1NC[C@@H]1[C@@H](c2ccc(S(N)(=O)=O)cc2)C1(C)C`: in data set [1], the Vd amounted to 1.8 L/kg. Moreover, the solubility was 1.6 to 3.1 µg/mL (≈ 4.05 to 7.85 µM) in data set [2] and over 100 µg/mL in data set [18]. In addition, the inhibition in vivo at 0.3 mg/kg in the data set with Mus musculus [3] worked out at 62%. Besides, the hepatic extraction ratio at 0.75 h, 1 µM in [4] amounted to 0.84; in data set [15] it was 0.79. In addition, the percent reversal of scopolamine-induced memory impairment (increase in spontaneous alternation) at 1 mg/kg in the data set with Mus musculus [5] was found to be 78%. Besides, the clearance in data set [6] turned out to be 35 mL/min/kg. The compound further gave a half-life in [7] of 1.2 h. The same compound showed an AUC/dose in [8] of 1.2 µM·h/mg. The inhibition in vivo at 0.003 mg/kg in the data set on Mus musculus [9] is -9%. Further, the Ratio in [10] turned out to be 1.7; in data set [11], 3.1. In addition, the maximal effect (Emax) in [12] turned out to be 1570%. Further, the percent reversal of scopolamine-induced memory impairment at 3 mg/kg with Mus musculus [13] worked out at 78%. For the same compound, in data set [14], the Activity stood at 1160%. The compound also had a bioavailability in data set [16] of 62%. In data set [17], this compound had a logD of 4.2. Moreover, in the data set on Mus musculus [19], the inhibition in vivo at 0.03 mg/kg was 51%. Besides, in [20], the half-maximal effective concentration (EC50) came out at 1900 nM. For the same compound, in [21], the Papp stood at 11 ×10⁻⁶ cm/s.

For `COc1ccc(Cl)cc1NC[C@H]1[C@H](c2ccc(S(N)(=O)=O)cc2)C1(C)C`, the Vd in data set [1] was found to be 5.1 L/kg. The inhibition in vivo at 0.3 mg/kg in the data set with Mus musculus [3] came out at 65%. Further, the hepatic extraction ratio at 0.75 h, 1 µM in data set [4] is 0.59; in data set [15], 0.71. This compound yielded a clearance in [6] of 43 mL/min/kg. For the same compound, the half-life in [7] was 3.9 h. In data set [8], this compound gave an AUC/dose of 1 µM·h/mg. For the same compound, the inhibition in vivo at 0.003 mg/kg in the data set on Mus musculus [9] is -3%. For the same compound, the Ratio is 25 in data set [10] and 57 in data set [11]. Further, the Emax in [12] was determined as 1630%. Also, in the data set on Mus musculus [13], the percent reversal of scopolamine-induced memory impairment at 3 mg/kg was found to be 90%. Further, the Activity in data set [14] was 11800%. In addition, the bioavailability in data set [16] worked out at 77%. For the same compound, the inhibition in vivo at 0.03 mg/kg with Mus musculus [19] was found to be 11%. Besides, the EC50 in data set [20] amounted to 63 nM. For the same compound, in data set [21], the apparent permeability (Papp) amounted to 14 ×10⁻⁶ cm/s.

Turning to `COc1ccc(Cl)cc1NCC1C(c2ccc(S(N)(=O)=O)cc2)C1(C)C` (racemic), in the data set with Mus musculus [22], the inhibition result was “Active”. Moreover, the solubility in [2] was over 100 µg/mL; in [18], 1.6 to 3.1 µg/mL (≈ 4.05 to 7.85 µM). Also, the results for the hepatic extraction ratio at 0.75 h, 1 µM in data set [4] and in data set [15] were 0.64 and 0.82, respectively. Also, the inhibition result in data set [23] was “inactive”. The Emax in [12] came to 650%. The IC50 on Cytochrome P450 2C19 and at Cytochrome P450 2C9 was over 10000 nM in each case. Also, the Activity in data set [14] is 7900%; in data set [24], “Dose-dependent effect”. Besides, the concentration for a half-maximal effect (EC50) in data set [20] stood at 25 nM.

The values are drawn from ChEMBL document CHEMBL4364238, “Discovery of BNC375, a Potent, Selective, and Orally Available Type I Positive Allosteric Modulator of α7 nAChRs” (ACS Med Chem Lett, 2019).
